Hits are enriched below; roughly 1.9% of the tested compounds scored in any of these assays.
DAGLB inhibitor: DAGLB lipase inhibitors, primary screen, biochemical, fluorescence, HTS; Diacylglycerol lipase-beta (Homo sapiens), Q8NCG7; HEK293T DAGLB membrane lysate, EnzChek fluorogenic substrate; inhibition, % at 5.17 µM; 340,000 tested, 0.059% active; in the data active = inhibition above about 34%;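 also: 0% = enzyme with vehicle and 100% = wells lacking enzyme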
Target sequence (Q8NCG7 whole entry, looked up): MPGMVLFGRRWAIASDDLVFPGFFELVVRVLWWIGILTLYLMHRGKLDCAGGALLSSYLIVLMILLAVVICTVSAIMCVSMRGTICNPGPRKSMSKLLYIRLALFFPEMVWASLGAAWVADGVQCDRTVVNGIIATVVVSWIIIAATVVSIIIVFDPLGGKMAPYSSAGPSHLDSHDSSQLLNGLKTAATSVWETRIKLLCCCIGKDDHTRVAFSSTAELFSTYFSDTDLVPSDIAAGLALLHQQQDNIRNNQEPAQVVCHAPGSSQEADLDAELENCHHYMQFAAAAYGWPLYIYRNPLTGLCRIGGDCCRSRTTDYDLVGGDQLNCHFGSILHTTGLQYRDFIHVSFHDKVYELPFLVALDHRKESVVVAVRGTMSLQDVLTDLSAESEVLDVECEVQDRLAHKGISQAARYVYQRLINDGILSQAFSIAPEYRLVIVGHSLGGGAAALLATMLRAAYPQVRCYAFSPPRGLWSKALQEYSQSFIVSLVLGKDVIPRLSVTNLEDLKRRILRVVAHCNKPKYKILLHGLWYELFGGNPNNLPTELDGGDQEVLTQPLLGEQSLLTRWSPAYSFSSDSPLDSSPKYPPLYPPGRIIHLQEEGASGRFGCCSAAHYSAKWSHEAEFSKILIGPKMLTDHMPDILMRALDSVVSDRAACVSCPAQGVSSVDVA
PLC-gamma1 inh: PLC-gamma1 enzyme inhibitors, primary screen, biochemical, fluorescence, purified enzyme; 370,000 tested, 0.84% active; inhibition, % at 12.2 µM; AID 720700, 2013; fluorogenic substrate; 1-phosphatidylinositol 4,5-bisphosphate phosphodiesterase gamma-1 (Homo sapiens), P19174
sPLA2-III inh: human group III sPLA2 inhibitors, primary screen, biochemical, QFRET, BODIPY PC-A2 liposome substrate | Group 3 secretory phospholipase A2 (Homo sapiens), Q9NZ20 | QFRET BODIPY PC-A2 liposome hydrolysis, fluorescence | inhibition, % at 12.2 µM | 370,000 tested, 0.56% active;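 active = inhibition above mean plus 3 SD of compounds lying within the high and low control bounds, cut at about 19% in these data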;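 also: 0% = median of test compound wells and 100% = no enzyme DMSO wells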
Tb MetRS inh: T. brucei MetRS inhibitors, primary screen, biochemical, luminescence. methionyl-tRNA synthetase (Trypanosoma brucei brucei). purified T. brucei MetRS, ATP depletion, Kinase-Glo luminescence. inhibition, % at 11.9 µM. AID 624268, 2012. 360,000 tested, 0.4% active;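 active = inhibition above a per-plate cutoff of the control wells' mean inhibition plus 3 SD, cut at about 5.5% in these data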;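 also: 0% = DMSO wells median and 100% = median of wells with control inhibitor compound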
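Measured by: Kinase-Glo luciferase luminescence reporting remaining unconsumed ATP. Material: purified T. brucei MetRS enzyme. Doses: 11.9 µM compound single dose, 0.9% DMSO. Medium: HEPES buffer containing pyrophosphatase, BSA, spermine, DTT. Times: 15 min preincubation, 2 h reaction, all 25 °C. Reagent: methionine, ATP and bulk E. coli tRNA.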
PLCb3 inh: human PLC-beta3 inhibitors, primary screen, biochemical, fluorescence. Purified PLC-beta3, fluorogenic substrate. inhibition, % at 12.2 µM. 370,000 tested, 0.18% active; in the data active = inhibition above about 11%;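 also: 0% = median of compound wells on plate and 100% = full blocker control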
PLCgamma1 ctr: PLC-gamma1 enzyme inhibitors, counter-screen for PLC-beta3 inhibitor project, biochemical, fluorescence. shares compounds with PLC-gamma1 inh. purified PLC-gamma1, fluorogenic substrate. inhibition, % at 12.3 µM. 3,300 tested, 3.1% active
PLCbeta3 conf: PLC-beta3 inhibitor confirmation, biochemical, fluorescence, purified enzyme; shares compounds with PLC-gamma1 inh; fluorogenic substrate fluorescence; inhibition, % at 12.3 µM; 3,300 tested, 1% active; in the data active = inhibition above about 11%
Starred values were filed as active, the others as inactive. Rule as the data show it, unless noted: active = inhibition above about 9.5%; inactive = the rest.

`Cc1ccc(NC(=O)c2ccc(CS(=O)(=O)Cc3ccccc3C)o2)cc1C` gave PLC-gamma1 inh -4.1, sPLA2-III inh -23.0 and PLCb3 inh -3.8.
Screening CN(C)S(=O)(=O)c1cccc(NC(=S)NC(=O)c2ccco2)c1 returned DAGLB inhibitor -0.4, PLC-gamma1 inh 3.8, sPLA2-III inh 8.5, Tb MetRS inh -0.4 and PLCb3 inh -5.2.
`C/C(=N\Nc1nc2ccccc2[nH]1)c1ccc2c(c1)OCCO2` gave DAGLB inhibitor 2.1, PLC-gamma1 inh -26.2, sPLA2-III inh -2.2, Tb MetRS inh 2.6 and PLCb3 inh -43.7.
For COC(=O)[C@]12C[C@H](CC(=O)NCCC(C)C)C(=O)N(Cc3ccc(Cl)cc3Cl)C1=C[C@H](C1CCCC1)O[C@@H]2C the results were PLC-gamma1 inh 10.6*, sPLA2-III inh 0.4, PLCb3 inh 0.8, PLCgamma1 ctr 3.0 and PLCbeta3 conf 2.5.
`C[C@@H]1C=CCCO[C@]12C(=O)N(Cc1ccc(Br)cc1)c1cccc(Br)c12` gave PLC-gamma1 inh 2.6, sPLA2-III inh -5.7 and PLCb3 inh 4.8.
Cc1ccc(CN2CCCCC(NC(=O)c3cccc(F)c3)C2=O)cc1 (stereo not given) was read as PLC-gamma1 inh 2.2, sPLA2-III inh -3.0 and PLCb3 inh -1.5.
Screening CCC(C#Cc1ccccc1)NCc1ccc(OC)cc1OC (stereo not given) returned PLC-gamma1 inh 6.7, sPLA2-III inh -4.1 and PLCb3 inh 5.8.
CC[C@H](CCCc1ccc(OC)cc1)CCC(=O)N(c1ccccc1)c1ccccc1 was read as PLC-gamma1 inh -1.8, sPLA2-III inh -5.5 and PLCb3 inh 2.5.
For N#CC(c1ccc(Cl)cc1)c1ccc(Cl)nn1 (stereo not given) the results were DAGLB inhibitor -0.8, PLC-gamma1 inh 8.2, sPLA2-III inh 10.6, Tb MetRS inh -0.4, PLCb3 inh 11.7*, PLCgamma1 ctr -3.6 and PLCbeta3 conf -0.6.
Screening Cc1ccc(-n2nc3c(=O)n(CCCC(=O)NCc4ccccc4F)nc(C)c3c2C)cc1 returned DAGLB inhibitor -2.0, PLC-gamma1 inh 0.7, sPLA2-III inh 8.7, Tb MetRS inh -0.4 and PLCb3 inh -8.8.
Screening COc1cc(/C=C(\C#N)C(=O)c2ccc(O)c(O)c2)cc(I)c1O returned DAGLB inhibitor 10.2, PLC-gamma1 inh 10.1*, sPLA2-III inh -23.9, Tb MetRS inh 1.8, PLCb3 inh -1.3, PLCgamma1 ctr -43.7 and PLCbeta3 conf -43.9.
COC(=O)[C@]12C[C@H](CC(=O)NCc3ccc(C)o3)C(=O)N(Cc3ccccc3)C1=C[C@H](C(C)(C)C)O[C@@H]2C was read as PLC-gamma1 inh 10.2*, sPLA2-III inh -5.6, PLCb3 inh 8.1, PLCgamma1 ctr -9.0 and PLCbeta3 conf -5.1.
`COc1ccc(NC(=O)N2CCCC2C(=O)Nc2cccc(C)c2C)cc1` (stereo not given) gave DAGLB inhibitor -2.4, PLC-gamma1 inh 11.7*, sPLA2-III inh 14.3, Tb MetRS inh -0.1, PLCb3 inh 5.6, PLCgamma1 ctr -4.4 and PLCbeta3 conf -2.6.
COC(=O)c1c(N)sc2c1CC(C)(C)OC2 was read as DAGLB inhibitor -2.4, PLC-gamma1 inh 10.6*, sPLA2-III inh 11.7, Tb MetRS inh 0.6, PLCb3 inh 0.8, PLCgamma1 ctr -8.4 and PLCbeta3 conf -5.8.
C=CCN(CC#Cc1ccccn1)Cc1ccc(OC)cc1OC was read as PLC-gamma1 inh -1.6, sPLA2-III inh 12.5 and PLCb3 inh -2.1.
`CCCCNC(=O)C[C@H]1C[C@@]2(C(=O)OC)C(=C[C@H](C3CCCC3)O[C@@H]2C)N(Cc2cccc3ccccc23)C1=O` gave PLC-gamma1 inh 6.3, sPLA2-III inh -10.7 and PLCb3 inh 4.7.
Screening Cc1cc(C)c2c(=O)[nH]n(C3CC(C)N(C)CC3C)c2n1 (stereo not given) returned DAGLB inhibitor -2.1, PLC-gamma1 inh 9.7*, sPLA2-III inh 8.1, Tb MetRS inh -0.1, PLCb3 inh -2.3, PLCgamma1 ctr 1.9 and PLCbeta3 conf -5.2.
For CCOC(=O)c1c(NC(=O)C2CCCN(S(=O)(=O)c3ccc(C)cc3)C2)sc2c1CCCC2 (stereo not given) the results were DAGLB inhibitor -2.8, PLC-gamma1 inh 14.8*, sPLA2-III inh 3.0, Tb MetRS inh 0.1, PLCb3 inh 1.2, PLCgamma1 ctr -6.2 and PLCbeta3 conf -1.8.
COc1cccc(/C=C2\CC3(OC(=O)c4ccccc4)CCCN2C3)c1 (stereo not given) was read as PLC-gamma1 inh 1.4, sPLA2-III inh -4.6 and PLCb3 inh 0.8.
For COC(=O)/C=C1\OC(C)c2ccccc21 (stereo not given) the results were PLC-gamma1 inh -2.0, sPLA2-III inh 1.8 and PLCb3 inh 0.8.
Screening COc1ccc(S(=O)(=O)Nc2ccc3c(c2)CC(=O)N([C@@H](C)CO)C[C@H](C)[C@@H](CN(C)S(=O)(=O)c2ccc(F)cc2)O3)cc1 returned DAGLB inhibitor -1.8, PLC-gamma1 inh 10.8*, sPLA2-III inh -38.0, Tb MetRS inh -0.3, PLCb3 inh 5.8, PLCgamma1 ctr -2.3 and PLCbeta3 conf -2.7.
`CCCCn1c(SCC(=O)Nc2cc(C)on2)nnc1-c1cccs1` gave DAGLB inhibitor 0.9, PLC-gamma1 inh 2.2, sPLA2-III inh -1.7, Tb MetRS inh -0.2 and PLCb3 inh -2.4.
For CCN(c1ccccc1)S(=O)(=O)c1ccc(Cl)c(C(=O)NCC2CCCO2)c1 (stereo not given) the results were DAGLB inhibitor -1.2, PLC-gamma1 inh 12.5*, sPLA2-III inh -4.7, Tb MetRS inh -0.9, PLCb3 inh -2.7, PLCgamma1 ctr -5.6 and PLCbeta3 conf -2.3.
For O=C(COC(=O)/C=C/c1cccc(Cl)c1)NCCC1=CCCCC1 the results were DAGLB inhibitor -9.6, PLC-gamma1 inh 1.0, sPLA2-III inh -4.1, Tb MetRS inh -0.4 and PLCb3 inh 3.3.
Screening COc1cc(S(=O)(=O)Nc2ccc(C)cc2)ccc1NC(=O)c1ccncc1 returned DAGLB inhibitor -1.4, PLC-gamma1 inh 12.2*, sPLA2-III inh -3.4, Tb MetRS inh -0.2, PLCb3 inh 7.1, PLCgamma1 ctr -3.9 and PLCbeta3 conf 1.1.
